Source: PubChem BioAssay
Calls of active or inactive are those of the source.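 How the source made its calls, unless noted: active means compounds giving at least 50% inhibition in the cell-based MKP-3 phosphatase rescue imaging test; inactive means the rest.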

Legend:
[1] = inhibitors of TNFa-induced NFkB p65 translocation, primary screen, imaging, HUVEC, MLSMR starter and 10KST1 sets (AID 438;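 active means inhibition above 20% together with a positive visual image hit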;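 further: compound added about 3h40 before a 20 min TNFalpha stimulation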;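 on inhibition: signal is the nuclear over cytoplasmic p65 intensity ratio per well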); conditions: HUVEC TNFa-induced p65 nuclear translocation; cell count: measured here: nuclei count (cytotoxicity indicator), at 2.08 µM; inhibition: at 2 µM, stronger effect = higher value, 0% TNFa-plus-vehicle, 100% no-TNFa wells
[2] = endothelial E-selectin expression blockers – imaging, HUVEC, immunofluorescence, MLSMR starter and 10KST1 sets, primary screen (AID 487;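 active means visually confirmed hit in the image check and inhibition above 20%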;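 on inhibition: signal is fraction of cell area covered by stained E-selectin grains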;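 on nuclei count: 100% = median nuclei count of all wells on the same plate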); conditions: HUVEC TNFalpha-induced E-selectin immunofluorescence imaging, at 2 µM; inhibition: stronger effect = higher value; nuclei count: measured here: cell number, toxicity
[3] = Primary imaging screen for DUSP6 inhibitors that restore phospho-Erk in transfected HeLa cells, chemical complementation (AID 609); conditions: HeLa MKP-3 transfected, phospho-Erk imaging KS statistic, at 10 µM, cells stimulated with TPA for 15 min;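 on inhibition: phospho-Erk level distribution per well compared with pooled transfected vehicle control wells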
[4] = biological target: Dual specificity protein phosphatase 6 (Homo sapiens) (UniProt Q16828); experiment: as above; conditions: HeLa MKP-3 transfected, phospho-Erk imaging KS statistic; at 10 µM; stronger effect = higher value; cells stimulated with TPA for 15 min
[5] = biological target: Voltage-gated potassium channel subunit beta-2 (Rattus norvegicus) (UniProt P62483); experiment: inhibitors of rat Kvbeta2 reductase activity – biochemical, NADPH fluorescence, primary screen (AID 622;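 active means fluorescence slope higher than the sample average by over 3 SD, cut at about -0.22 in these data, passing the limit was not always enough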;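 further: slope of raw intensity against log time taken from 70 to 1610 s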); conditions: recombinant KvBeta, 4-cyanobenzaldehyde reduction, at 10 µM, stronger effect = higher value
[6] = biological target: Voltage-gated potassium channel subunit beta-2 (Rattus norvegicus) (UniProt P62483); experiment: enhancers of rat Kvbeta2 NADPH turnover – biochemical, NADPH fluorescence, primary screen (AID 623;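 active means NADPH fluorescence slope more negative than the mean of all samples by about 3 SD, 99.7% confidence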;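 further: fluorescence intensity change per second fitted from 20 to 320 s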); conditions: Recombinant KvBeta, NADPH fluorescence decrease slope, 10 min; at 10 µM; stronger effect = lower value
[7] = biological target: Alpha-2C adrenergic receptor (Homo sapiens) (UniProt P18825); experiment: compounds altering alpha2C-coupled GIRK flux – cell-based, HEK293 alpha2C/GIRK1/2, thallium flux, primary screen (AID 624;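 active means fluorescence slope after compound addition differing from the mean of all screened samples at 99.7% confidence, in either direction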;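 further: slope of fluorescence ratio to pre-addition baseline per second over 15 to 24 s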); conditions: thallium flux BTC fluorescence, at 10 µM, actives lie on both sides
[8] = inhibitors of larval lipid processing in zebrafish, primary screen, whole organism, PED6 fluorescence, gall bladder and intestine (AID 686;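 active means a full or partial loss of lipid-probe fluorescence in the fish gall bladder, intestine or both, judged by eye; inactive means no fluorescence loss, or compound toxic to the fish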;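 further: larvae 5 to 7 days old with five fish per well; signal comes from phospholipase A2 cleavage of quenched PED6 carried via bile; overnight exposure to compound and PED6 before scoring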); conditions: Zebrafish larvae PED6 lipid processing, fluorescence scoring; screened at 20 µM (by protocol)
Summary of the method: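 Doses: 20 µM single dose. Test system: live zebrafish larvae aged 5-7 days, whole organism. Quantity: five larvae per well. Measured by: By-eye fluorescence microscopy. Reagent: ingested quenched lipid PED6 at 100 nM. Read-out: visual per-well fluorescence inhibition score. Times: overnight exposure of larvae to compound plus PED6.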

[9] = loss of swimming-algae plug formation – whole organism, Chlamydomonas reinhardtii, WT vs cilia-less mutant, absorbance, 96-well, primary screen (AID 463189;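 active means inhibition at or above 50% relative to wild type and mutant plate controls; inactive means inhibition below 50%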;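 further: 0% = wild type cc124 cells in DMSO and 100% = ciliumless bld1 mutant cells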); conditions: Chlamydomonas reinhardtii gravitaxis, OD600 absorbance, 2 days; at 10 µM; stronger effect = higher value
[10] = measured here: cell density z-score
[11] = measured here: nuclear c-Myc green intensity z-score
[12] = measured here: nuclear pErk red intensity z-score, stronger effect = higher value

Chain of Dual specificity protein phosphatase 6 (Homo sapiens) (Q16828 whole entry, looked up): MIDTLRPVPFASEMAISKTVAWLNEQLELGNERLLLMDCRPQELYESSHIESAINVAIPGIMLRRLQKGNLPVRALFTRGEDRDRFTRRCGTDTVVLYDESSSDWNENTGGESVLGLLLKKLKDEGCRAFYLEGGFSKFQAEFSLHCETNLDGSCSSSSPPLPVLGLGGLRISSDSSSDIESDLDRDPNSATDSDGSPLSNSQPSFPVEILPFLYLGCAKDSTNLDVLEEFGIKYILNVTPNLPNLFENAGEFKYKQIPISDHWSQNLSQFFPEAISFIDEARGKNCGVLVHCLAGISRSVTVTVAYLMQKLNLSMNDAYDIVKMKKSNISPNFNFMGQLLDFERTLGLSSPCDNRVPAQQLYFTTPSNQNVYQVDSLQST
Chain of Voltage-gated potassium channel subunit beta-2 (Rattus norvegicus) (P62483 whole entry, looked up): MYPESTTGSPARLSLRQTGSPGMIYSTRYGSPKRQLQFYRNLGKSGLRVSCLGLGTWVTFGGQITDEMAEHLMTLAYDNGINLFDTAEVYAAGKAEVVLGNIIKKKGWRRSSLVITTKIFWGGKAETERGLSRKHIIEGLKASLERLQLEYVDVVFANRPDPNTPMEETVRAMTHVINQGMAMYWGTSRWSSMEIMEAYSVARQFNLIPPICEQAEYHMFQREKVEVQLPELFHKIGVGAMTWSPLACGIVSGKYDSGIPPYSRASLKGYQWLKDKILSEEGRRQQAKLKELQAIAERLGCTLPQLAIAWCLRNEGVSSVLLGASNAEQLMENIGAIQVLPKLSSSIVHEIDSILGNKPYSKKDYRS
Chain of Alpha-2C adrenergic receptor (Homo sapiens) (P18825 whole entry, looked up): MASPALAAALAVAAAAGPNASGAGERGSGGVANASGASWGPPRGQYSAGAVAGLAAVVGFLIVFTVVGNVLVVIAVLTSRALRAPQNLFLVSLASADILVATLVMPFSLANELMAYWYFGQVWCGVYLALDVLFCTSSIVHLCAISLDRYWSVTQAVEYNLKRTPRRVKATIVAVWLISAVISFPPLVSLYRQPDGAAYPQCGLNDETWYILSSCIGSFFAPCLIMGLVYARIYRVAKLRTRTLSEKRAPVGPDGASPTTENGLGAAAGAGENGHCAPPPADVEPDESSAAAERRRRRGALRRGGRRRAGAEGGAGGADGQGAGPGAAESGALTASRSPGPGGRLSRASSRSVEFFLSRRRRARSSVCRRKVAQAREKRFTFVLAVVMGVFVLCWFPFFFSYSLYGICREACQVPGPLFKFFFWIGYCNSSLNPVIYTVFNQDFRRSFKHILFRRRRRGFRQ

Compound	cell count [1]	inhibition [1]	inhibition [2]	nuclei count [2]	z-score [3, 10]	z-score [3, 11]	z-score [3, 12]	inhibition [4]	fluorescence slope [5]	NADPH fluorescence slope [6]	slope [7]	outcome [8]	inhibition [9]
COc1ccc2c(c1OC)C(=O)N1c3ccccc3SC21 (configuration not stated)	540	-6% (inactive)	-54.8% (inactive)	205%	-1.05	0.152	0.534	2.46% (inactive)	-0.361 (inactive)	1.2e-05 (inactive)	0.00516 (inactive)	inactive	20.5% (inactive)
CN1C(=O)NC(NC(=O)c2ccco2)(C(F)(F)F)C1=O (configuration not stated)	489	-3.4% (inactive)	-78% (inactive)	116%	-0.0785	-0.489	0.527	3.5% (inactive)	-0.504 (inactive)	-6e-05 (inactive)	0.00753 (inactive)	inactive	-10.1% (inactive)
CCCCNC(=O)c1cc2n(n1)C(C(F)(F)F)CC(c1ccccc1)N2 (configuration not stated)	519	-6.4% (inactive)	-41.1% (inactive)	107%	-0.754	-0.242	0.464	1.75% (inactive)	-0.529 (inactive)	-5.9e-05 (inactive)	0.00405 (inactive)	inactive	-3.15% (inactive)
CC(C)(C)c1cccc(/C=N/O)c1O	519	-19.1% (inactive)	-214% (inactive)	140%	2.16	-0.74	-1.64	7.93% (inactive)	-0.526 (inactive)	-2.2e-05 (inactive)	0.00592 (inactive)	inactive	9.58% (inactive)
COc1ccc(OC)c2c1CCC2=O	434	-0.5% (inactive)	3.9% (inactive)	102%	-0.357	-1.08	-0.0279	-1.12% (inactive)	-0.0756 (inactive)	8.5e-06 (inactive)	0.00599 (inactive)	inactive	9.78% (inactive)
COc1cc(OC)cc(C(=O)N2CCC(N3CCN(c4ccccc4)CC3)CC2)c1	382	-13.9% (inactive)	-114% (inactive)	122%	1.61	-0.715	-0.404	12.7% (inactive)	-0.342 (inactive)	5.8e-05 (inactive)	0.00556 (inactive)	inactive	-4.18% (inactive)
c1cncc(-c2nnc3sc(C4CCCCC4)nn23)c1	507	-5.5% (inactive)	-138% (inactive)	106%	0.167	-0.011	0.328	8.31% (inactive)	-0.442 (inactive)	1.1e-05 (inactive)	0.00837 (inactive)	inactive	91.8% (active)
CC(=O)c1cc2c(=O)c3ccccc3oc2nc1C	564	-7.4% (inactive)	19.7% (inactive)	151%	0.231	1.31	-0.249	26.5% (inactive)	-0.525 (inactive)	-4.9e-05 (inactive)	0.00444 (inactive)	inactive	46.5% (inactive)
COc1ccc(-c2oc3ncn4nc(Cc5ccccc5)nc4c3c2-c2ccc(OC)cc2)cc1	561	-7.8% (inactive)	-106% (inactive)	175%	0.18	0.751	0.443	-6.06% (inactive)	-0.319 (inactive)	-1.7e-05 (inactive)	0.0116 (inactive)	inactive	-5.31% (inactive)
CCCOC(=O)CSC1=C(C#N)C(c2ccccc2OC)C(C#N)C(=O)N1 (configuration not stated)	496	-3.9% (inactive)	-60% (inactive)	136%	-0.969	0.676	0.273	-2.07% (inactive)	-0.5 (inactive)	-7.4e-05 (inactive)	0.00543 (inactive)	inactive	-12.6% (inactive)
COc1ccc2c(c1OC)C(=O)N1c3ccccc3C(=O)N(c3ccccc3)C21 (configuration not stated)	475	-9.6% (inactive)	-84.9% (inactive)	169%	0.407	-0.0149	-0.273	2.46% (inactive)	-0.319 (inactive)	-5.5e-06 (inactive)	0.00449 (inactive)	inactive	3.79% (inactive)
O=C(c1ccc(=O)oc1)N1CCOCC1	357	-5.3% (inactive)	-8.3% (inactive)	167%	1.26	-0.649	0.718	-6.59% (inactive)	-0.46 (inactive)	-0.000126 (inactive)	0.0053 (inactive)	inactive	25% (inactive)
COc1ccc(OC)c(NC(=O)CSC2=C(C#N)C(c3ccco3)C3=C(CCCC3=O)N2)c1 (configuration not stated)	356	-6.8% (inactive)	-37.1% (inactive)	141%	-0.66	-0.0626	0.62	-6.59% (inactive)	-0.404 (inactive)	-0.000112 (inactive)	0.00599 (inactive)	inactive	20.2% (inactive)
Cc1cc(OCCN2CCCCC2)nc2ccccc12	482	6.3% (inactive)	-39.5% (inactive)	95%	1.18	-0.61	-0.992	26.3% (inactive)	-0.332 (inactive)	1.4e-05 (inactive)	0.0054 (inactive)	inactive	39.2% (inactive)
